# High-throughput results from PubChem.
# M1 agonist: M1 muscarinic receptor agonism | CHO-M1 cells, Fluo-4 calcium fluorescence, agonist mode; stronger effect = higher value | B-score at 10 µM | 3% of 64,000 active;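 active = fluorescence rise, raw or as B-score row- and column-corrected plate score, outside the 99.7% band of its plate's samples, either direction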
# SF1 activator: activates the human nuclear receptor SF-1; AID 522; CHO-K1 Gal4-SF-1 LBD luciferase reporter; % increase over DMSO SF-1-specific signal; Q13285; 1.9% of 65,000 active; activation, % at 10 µM;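 active = activation above the mean activation of all tested compounds plus 3 SD, cut at about 50% in these data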
# Target sequence (Q13285 whole entry, looked up, the tested form may be a part): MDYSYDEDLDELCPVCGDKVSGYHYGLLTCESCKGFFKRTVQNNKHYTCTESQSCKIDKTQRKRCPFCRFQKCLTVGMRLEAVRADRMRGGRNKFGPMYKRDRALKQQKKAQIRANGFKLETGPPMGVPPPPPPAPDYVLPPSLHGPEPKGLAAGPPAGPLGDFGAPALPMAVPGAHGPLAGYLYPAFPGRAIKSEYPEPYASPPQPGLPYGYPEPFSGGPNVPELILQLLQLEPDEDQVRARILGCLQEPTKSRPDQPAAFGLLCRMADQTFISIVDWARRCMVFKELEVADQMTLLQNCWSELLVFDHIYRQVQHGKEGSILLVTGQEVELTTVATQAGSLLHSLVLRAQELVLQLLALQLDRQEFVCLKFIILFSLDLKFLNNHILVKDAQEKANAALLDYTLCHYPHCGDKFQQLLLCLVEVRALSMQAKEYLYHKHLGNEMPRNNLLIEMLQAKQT
#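 Test system: transient Gal4-SF-1 LBD reporter, CHO-K1; Amount: 4,000 CHO-K1 cells per well; Doses: 10 µM only; Timing: compound exposure 20 h at 37 °C; Signal: luciferase light emission; Read-out basis: percent activation relative to DMSO median and mock-transfected background; Control set: DMSO negative control and −SF1 background wells; Replicates: one test per compound.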
# M1 antag: antagonists of rat M1 muscarinic receptor; P08482; CHO-M1 cells, Fluo-4 calcium, ACh EC80 antagonist mode; stronger effect = lower value; B-score at 10 µM; 3.4% of 64,000 active;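 active = calcium fluorescence response, raw or row-and-column corrected B-score, differing from the plate sample mean either way at a set confidence level, mostly lower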
# RORa activator: RORA (human) activation | activation, % at 10 µM | CHO-K1 Gal4-RORA LBD luciferase reporter, luminescence; percent increase over mock-subtracted basal signal | AID 560 | 1.5% of 65,000 active;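 active = activation above the mean of all tested compounds plus 3 SD, cut at about 49% in these data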
# HePTP inh: inhibitors of human HePTP phosphatase; recombinant HePTP phosphatase activity, OD absorbance; P35236; 0.64% of 110,000 active; AID 521; inhibition, % at 20 µM; in the data active = inhibition above about 50%
# D1 allo mod: D1 dopamine receptor (human) allosteric modulation. HEK293 D1, CRE-luciferase, dopamine EC30 potentiation; actives deviate in either direction. 5.9% of 58,000 active. P21728. B-score at 10 µM;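 active = luminescence count or its row- and column-corrected plate score outside the 99.7% band of the plate's sample wells, on either side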
# M1 antag conf: confirmation of rat M1 muscarinic receptor antagonists. shares compounds with M1 antag. CHO-M1 cells, Fluo-4 calcium, ACh EC80 antagonism; stronger effect = lower value. calcium response (max-min fluorescence) at 10 µM. 43% of 1,700 active. AID 677;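 active = calcium response below the same-plate mean of wells given acetylcholine alone at its 80%-effect dose, minus 3 SD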
# mGluR4 antag: acts on human mGluR4 in M1 antagonist selectivity test | CHO-mGluR4 calcium flux, Fluo-4 fluorescence, glutamate EC80; stronger effect = lower value | 0.9% of 1,700 active | fluorescence response (max-min) at 10 µM | shares compounds with M1 antag;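 active = fluorescence response below the plate's average for near-maximal glutamate wells, less 3 SD of those wells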;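 note: raw unnormalized fluorescence span taken in the window right after glutamate addition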
# A number is an active result; i = inactive; nt = not tested or not shown. Sampled rows, rich in hits. Any-hit rate of the full collection: about 8.2%.
SMILES,M1 agonist,SF1 activator,M1 antag,RORa activator,HePTP inh,D1 allo mod,M1 antag conf,mGluR4 antag
CCCN(CCC)CCCNC(=O)c1cc2cc3ccc(OC)cc3nc2o1,i,i,-6.97,i,i,i,437,i
O=c1cc(CSc2nnnn2-c2ccccc2)nc2nc[nH]n12,i,i,-2.1,i,i,i,i,i
CC1CCN(CCOCCOc2c(Cl)cc(Cl)cc2Cl)CC1,nt,nt,nt,nt,i,nt,nt,nt
CC1CCCCN1Cc1nc2c(c(=O)n(C)c(=O)n2C)n1Cc1c(F)cccc1Cl (stereo not drawn),i,i,i,i,i,nt,nt,nt
Clc1ccc(-c2ncc(-c3ccccc3)o2)cc1,nt,nt,nt,nt,i,nt,nt,nt
COc1ccc(-c2noc(CCCc3ccccc3)n2)cc1OC,i,i,i,i,i,i,nt,nt
Cn1c(SCCN2CCCCC2)nnc1-c1ccccc1Br,i,i,-2.03,i,i,i,561,i
Cc1cccc(Cn2c(N3CCCCC3C)nc3c2c(=O)[nH]c(=O)n3C)c1 (stereo not drawn),i,i,-4.2,i,i,nt,90.3,i
CN1C(=O)c2c(sc3c2CCCC3)NC1c1ccccc1O (stereo not drawn),i,i,-2.7,i,i,i,i,i
Cn1c(/C=C/c2cn(C)c3ccccc23)nc2ccccc2c1=O,nt,nt,nt,nt,i,nt,nt,nt
CCCn1nnnc1SCC(=O)Nc1ccc(F)cc1,i,i,i,i,i,i,nt,nt
CC1CCCN(c2nc3ccsc3c(=O)s2)C1 (stereo not drawn),i,i,-7.2,60,i,3.8,273,i
O=C(NCCNc1ccc(Cl)cc1[N+](=O)[O-])c1cccnc1,nt,nt,nt,nt,i,nt,nt,nt
C=CCn1c(=N)n(CC(O)c2ccco2)c2ccccc21 (stereo not drawn),i,i,i,i,i,i,nt,nt
CC1Cc2nc(SCC(N)=O)n(Cc3ccccc3)c(=O)c2S1 (stereo not drawn),i,i,i,i,i,i,nt,nt
O=S(=O)(c1ccc(Cl)cc1)N1CCC(N2CCCCCC2)CC1,i,i,-4.6,i,i,nt,i,i
CCn1c(SCC(=O)N2CCCc3ccccc32)nnc1-c1cccs1,i,i,i,i,i,i,nt,nt
O=C(CCS(=O)(=O)c1cccc2nsnc12)N1CCN(C(=O)c2ccco2)CC1,i,i,i,i,i,i,nt,nt
CCCCP(=O)(CCCC)c1ccccc1C(=O)O,i,i,-3.7,i,i,i,i,i
COC(=O)c1ccccc1OC(=O)c1ccc(Br)o1,i,i,-4.49,i,i,i,i,i
Cc1nn(CCCC(=O)N2CCc3ccccc3C2)c(=O)c2cc3sccc3n12,i,i,i,i,i,i,nt,nt
COc1cc(C(=O)Nc2ccccc2)c2ccccc2n1,nt,nt,nt,nt,i,nt,nt,nt
COc1ccc(Br)cc1CN1CCCC(C(=O)N2CCCCCC2)C1 (stereo not drawn),i,i,-3.15,i,i,i,313,i
O=C1OC(c2ccc(Cl)cc2)=C/C1=C\c1cccnc1,nt,nt,nt,nt,i,nt,nt,nt
NC1=NC2(CCC(c3ccccc3)CC2)n2c(nc3ccccc32)N1 (stereo not drawn),i,i,i,i,i,i,nt,nt
SMILES,M1 agonist,SF1 activator,M1 antag,RORa activator,HePTP inh,D1 allo mod,M1 antag conf,mGluR4 antag
COC(=O)C1=CNC=C(C(=O)OC)C1c1ccc(C(=O)OC)cc1,i,i,-3.21,i,i,i,398,i
Cc1noc(C)c1COC(=O)c1ccc(S(=O)(=O)NCc2ccco2)cc1,i,i,-2.6,i,i,i,371,i
O=S(=O)(Nc1ccc(Cl)cn1)c1ccc(Cl)cc1,nt,nt,nt,nt,i,nt,nt,nt
COc1ccc(NC(=O)c2cc(Br)ccc2Cl)cc1OC,nt,nt,nt,nt,i,nt,nt,nt
Cc1ccc(NC(=O)C2C3CC4OC(=O)C2C4C3)cc1Cl (stereo not drawn),i,i,i,i,i,i,nt,nt
CCOC(=O)c1ccccc1NC(=O)Cn1cnc2c(cnn2C(C)(C)C)c1=O,i,i,i,i,i,i,nt,nt
Cc1ccc(-n2ncc3c(NCC4CCCO4)ncnc32)c(C)c1 (stereo not drawn),i,i,-3.61,i,nt,i,i,i
Nc1ncnc2c1ncn2C1CCC(CO)C(O)C1 (stereo not drawn),i,i,i,i,i,i,nt,nt
CCCCN(CC)CCCNC(=O)c1cc2cc3ccc(OC)cc3nc2o1,i,i,-4.75,i,i,i,i,i
CC12CN3CC(C)(CN(C1)C3c1ccc(Br)cc1)C2 (stereo not drawn),i,i,-3.7,i,i,i,387,i
C=C(C)C(C)(C#CCN1CCOCC1)OC(C)=O (stereo not drawn),nt,nt,nt,nt,i,nt,nt,nt
Cc1c(CN2CCN(c3cccc(C(F)(F)F)c3)CC2)c(=O)n(-c2ccccc2)n1C,i,i,-4.41,i,i,i,458,i
CCC(=Nc1ccc(Cc2ccncc2)cc1)c1c(O)n(C)c(=O)n(C)c1=O,i,i,-2.87,i,i,i,548,i
CC1(C)OC(=O)C(=CNCC(=O)NCC(=O)O)C(=O)O1,i,i,i,i,i,i,nt,nt
COc1ccc(-c2nnc(SCc3nnc(-c4ccccc4)o3)n2-c2ccccc2)cc1,i,i,i,i,i,i,nt,nt
Cc1c(NC(=O)c2nn3c(C(F)(F)F)c4c(nc3c2Cl)-c2ccccc2CC4)c(=O)n(-c2ccccc2)n1C,nt,nt,nt,nt,i,nt,nt,nt
C=CCCCC(=O)Nc1ccc(Cl)cc1Cl,nt,nt,nt,nt,i,nt,nt,nt
CSc1nc(N(CCO)CCO)c2sc3nc(-c4ccco4)c4c(c3c2n1)CCC4,i,i,-3.9,i,nt,i,i,i
O=C(Cc1cccs1)N1CCN(C(=O)C2CCCO2)CC1 (stereo not drawn),i,i,i,i,i,i,nt,nt
Cc1ccc(NC(=O)CN(C)S(=O)(=O)c2cccc3nsnc23)cc1C,i,i,-3.09,i,i,i,i,i
N#Cc1c(N)nc(SCc2ccccc2)c(C#N)c1-c1cccs1,nt,nt,nt,nt,i,nt,nt,nt
O=C(CCC(=O)OCCCC(F)(F)C(F)(F)F)NC1CCCCC1,i,i,-8.21,i,i,i,i,i
CCOC(=O)CNC(=O)CSc1nc(NCc2ccccc2)nc(N(C)C)n1,i,i,-1.77,i,i,i,i,i
CCOC(=O)c1[nH]c2ccccc2c1NC(=O)CC(C)(C)C,i,i,i,i,i,i,nt,nt
O=C(c1ccccc1-c1ccccc1)N1CCN(c2ccccn2)CC1,i,i,i,i,i,i,nt,nt
CCN(CC)c1ccc(C2C(C(=O)OCCOC(C)C)=C(C)NC3=C2C(=O)CCC3)cc1 (stereo not drawn),i,i,-11,i,i,i,144,i
Cc1cccn2c(=O)c3cc(C(=O)NCCCN4CCCC4=O)n(C)c3nc12,i,i,-3.1,i,nt,i,615,i
CC1CCN(C(=O)c2cc(-c3ccc(Cl)c(Cl)c3)on2)CC1,i,i,i,i,i,i,nt,nt
CN1C(=O)c2ccc(N(C)C)cc2C1=O,i,i,i,i,i,nt,nt,nt
